Results on six molecules are retold here after ChEMBL document CHEMBL1275515, “CYP56 (Dit2p) in Candida albicans: characterization and investigation of its role in growth and antifungal drug susceptibility” (Antimicrob Agents Chemother, 2008).

SMILES strings stand for the structures. Values after ≈ are worked out from the molar mass of the structure shown.

Experiment [1] is described as follows: Binding affinity to Candida albicans CYP56 by spectrophotometry. The procedure, abridged:
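His-tagged C. albicans CYP56 was expressed in E. coli BL21(DE3) and purified on Ni2+-NTA agarose, then used at 2 μM. Azole in DMSO was titrated stepwise (23–684 nM across the drugs), scanning 350–500 nm. Kd was taken from ΔA430-412 versus azole concentration by Levenberg-Marquardt nonlinear regression of the Hill equation.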

In experiment [2] the test system is Candida albicans. Briefly: Antimicrobial activity against wild type Candida albicans SC5314 by Etest method. The class given is functional.
The test system of experiment [3] is Candida albicans. Kind of experiment: Antimicrobial activity against Candida albicans YNM11 harboring cyp56delta::FRT/cyp56::FRT mutant gene by Etest method. The class given is functional.
For experiment [4], the system named is Candida albicans. Briefly: Antimicrobial activity against Candida albicans YNM12 harboring cyp56delta::FRT/cyp56::FRT/RP10-CYP56 mutant gene by Etest method. The class given is functional.
Experiment [5] deals with Candida albicans. Kind of experiment: Binding affinity to Candida albicans CYP56 assessed as dissociation constant for enzyme-substrate complex by spectrophotometry. Put shortly:
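His-tagged CYP56 expressed in E. coli BL21(DE3) and Ni2+-NTA purified; 2 μM enzyme in 0.1 M potassium phosphate (pH 7.4) with 20% glycerol. N-formyl tyrosine titrated from 26 to 253 μM, with spectra read at 320–470 nm until saturation. ΔA390-412 fitted to the Hill equation by nonlinear regression. A Hill plot gave ks (enzyme–substrate dissociation constant) and Hill number.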

Take `CCC(C)n1ncn(-c2ccc(N3CCN(c4ccc(OCC5COC(Cn6cncn6)(c6ccc(Cl)cc6Cl)O5)cc4)CC3)cc2)c1=O` (configuration not stated) [ITRACONAZOLE]: in experiment [1], the Kd (usually the constant that tells how readily two partners part at equilibrium) came to 100 nM.

On to `C[C@@H]1[C@H](O)[C@@H](C)/C=C/C=C/C=C/C=C/C=C/C=C/C=C/[C@H](O[C@@H]2O[C@H](C)[C@@H](O)[C@H](N)[C@@H]2O)C[C@@H]2O[C@](O)(C[C@@H](O)C[C@@H](O)[C@H](O)CC[C@@H](O)C[C@@H](O)CC(=O)O[C@H]1C)C[C@H](O)[C@H]2C(=O)O` [AMPHOTERICIN B], for which the MIC in experiment [2] and in experiment [3] was 1 µg/mL (≈ 1.08 µM) each time.

In the case of `CC[C@H](C)C[C@H](C)CCCCCCCCC(=O)N[C@H]1C[C@@H](O)[C@@H](NCCN)NC(=O)[C@@H]2[C@@H](O)CCN2C(=O)[C@H]([C@H](O)CCN)NC(=O)[C@H]([C@H](O)[C@@H](O)c2ccc(O)cc2)NC(=O)[C@@H]2C[C@@H](O)CN2C(=O)[C@H]([C@@H](C)O)NC1=O` [CASPOFUNGIN], the MIC80 (as a rule, the lowest concentration that inhibits either 80% of growth or 80% of the strains tested, depending on the study) in experiment [4] came out at 0.03 µg/mL (≈ 0.0274 µM); in experiment [2], 0.015 µg/mL (≈ 0.0137 µM).

As to `C[C@@H](c1ncncc1F)[C@](O)(Cn1cncn1)c1ccc(F)cc1F` [VORICONAZOLE], the MIC80 in experiment [2] and in experiment [3] was 0.007 µg/mL (≈ 0.02 µM) each time. The molecule further came in with a Kd in experiment [1] of 510 nM.

For `O=CN[C@@H](Cc1ccc(O)cc1)C(=O)O`, the Ks in experiment [5] was 26 µM.

For the molecule `OC(Cn1cncn1)(Cn1cncn1)c1ccc(F)cc1F` [FLUCONAZOLE], the MIC80 in experiment [2] and in experiment [3] was 0.06 µg/mL (≈ 0.196 µM) throughout. For the same molecule, in experiment [1], the dissociation constant Kd turned out to be 230 nM.
